ChEMBL document CHEMBL4138118, “Novel thioglycosyl analogs of glycosyltransferase substrates as antiviral compounds against classical swine fever virus and hepatitis C virus” (Eur J Med Chem, 2017)
pIC50: −log10 of the molar value. Activity calls are given as the source filed them. The calls are words filed in the database; no cut-off is given here.

Assays:
[1] = Selectivity index, ratio of CC50 for Huh7.5 cells to IC50 for HCV Jc1/JFH; assay type: toxicity; details: human, read-out: Ratio CC50/IC50
In short: (§1)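 Selectivity index is CC50/IC50, taken from the cell viability assay (SK6 by MTS, Huh-7.5 by MTT) and the matching pseudo-plaque reduction assay.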

[2] = Selectivity index, ratio of CC50 for SK6 cells to IC50 for CSFV; assay type: toxicity; details: pig, read-out: Ratio CC50/IC50; in short: as §1
[3] = test system: Classical swine fever virus; test: Antiviral activity against CSFV infected in SK6 cells assessed as reduction of pseudo-plaque formation after 2 days by immunoperoxidase monolayer assay; assay type: functional, organism-based; details: 48 h
[4] = Cytotoxicity against human Huh7.5 cells assessed as reduction in cell viability after 72 hrs by MTT method; assay type: cell-based
Hepatitis C virus [5] = test: Antiviral activity against HCV Jc1/JFH infected in human Huh7.5 cells assessed as reduction of pseudo-plaque formation after 72 hrs by immunoperoxidase monolayer assay; assay type: functional, organism-based, Hepacivirus hominis; details: for pIC50: Huh7.5, 72 h
In short: (§2)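 Huh-7.5 cells seeded at 1.5 × 10^4 per well, infected next day with Jc1/JFH HCVcc (genotype 2a) at MOI 0.1 for 3 h. Virus removed, medium with compound added; 72 h later cells fixed in cold methanol, permeabilized (0.5% Triton X-100), stained with anti-core antibody (1:300), HRP secondary. Pseudo-plaques counted by microscopy against untreated infected control; IC50 at 50% plaque reduction; three independent experiments.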

[6] = Cytotoxicity against SK6 cells assessed as reduction in cell viability after 2 days by MTS method; assay type: cell-based, Sus scrofa; details: pig; for Activity: 48 h; for CC50 at 48 h: SK6 cells
In short: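 SK6 viability by MTS (CellTiter 96 AQueous) assay; CC50 is the concentration reducing viability by 50%, taken from the dose-response curve.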

Hepatitis C virus [7] = test: Antiviral activity against HCV infected in human Huh7-J17 cells assessed as inhibition of viral RNA replication after 72 hrs by bright-glo luciferase reporter assay; assay type: functional, organism-based, Hepacivirus hominis
In short: (§3)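 Huh7-J17 replicon cells seeded in 96-well plates together with compound, DMSO or sofosbuvir and incubated 72 h. Cells lysed and luciferase read with Bright-Glo. Values expressed as % of DMSO-treated cells; IC50 from dose-response fit; three experiments.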

[8] = Cytotoxicity against human Huh7-J20 cells assessed as decrease in cell viability at 1.56 to 75 uM after 72 hrs by MTT assay; assay type: cell-based
In short: (§4)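 Uninfected Huh7-J17, Huh7-J20 or Huh-7.5 cells incubated with compound, then viability read by MTT. Time stated as 72 h for Huh7-J20 and Huh7-J17, and 48 h for Huh-7.5. Results expressed relative to DMSO-treated cells (100%); CC50 from the dose-response curve.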

Hepatitis C virus [9] = test: Antiviral activity against HCV genotype 2a JFH1 infected in human Huh7-J20 cells assessed as inhibition of complete viral life cycle at 1.56 to 75 uM pretreated for 1 hr with cells followed by viral infection for 3 hrs and subsequent addition of fresh medium with compound measured after 72 hrs by SEAP reporter assay; assay type: functional, organism-based; details: Hepacivirus hominis, JFH-1
In short: (§5)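 Huh7-J20 SEAP reporter cells, infected with JFH-1 HCVcc, read-out SEAP chemiluminescence in supernatant after 72 h. Model 1: 1 h compound pretreatment, 3 h infection with compound, then compound-free medium. Model 2: same, with compound kept for the full 72 h. Model 3: 3 h infection, compound added afterwards only. DMSO control; three experiments.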

Hepatitis C virus [10] = test: Antiviral activity against HCV Jc1/JFH infected in human Huh7.5 cells assessed as reduction of pseudo-plaque formation at 80 uM after 72 hrs by immunoperoxidase monolayer assay relative to control; assay type: functional, Hepacivirus hominis; design: scale not given: the % may be the effect or the level left; in short: as §2
[11] = Cytotoxicity against human Huh7-J17 cells assessed as decrease in cell viability after 72 hrs by MTT assay; assay type: cell-based; in short: as §4
Hepatitis C virus [12] = test: Antiviral activity against HCV infected in human Huh7-J17 cells assessed as inhibition of viral RNA replication at 75 uM after 72 hrs by bright-glo luciferase reporter assay relative to control; assay type: functional, Hepacivirus hominis; in short: as §3
Hepatitis C virus [13] = test: Antiviral activity against HCV Jc1/JFH infected in human Huh7.5 cells assessed as downregulation of NS5B gene expression after 48 hrs by RT-PCR method; assay type: functional, organism-based; details: Hepacivirus hominis
In short: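 Huh-7.5 cells infected with HCV (MOI 0.1) for 4 h, washed, then cultured with compound for 48 h. Total RNA isolated; 1 µg reverse-transcribed with an NS5B-specific reverse primer, then PCR for NS5B. Band densitometry expressed as % of untreated infected control.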

[14] = Effect on actin levels in SK6 cells at 2.5 to 10 uM under non-reducing condition after 48 hrs by Western blot method; assay type: ADME, cell-based, Sus scrofa; details: pig
[15] = test system: Classical swine fever virus; test: Antiviral activity against CSFV infected in SK6 cells assessed as reduction of pseudo-plaque formation at 9 uM after 2 days by immunoperoxidase monolayer assay relative to control; assay type: functional; design: scale not given: the % may be the effect or the level left
Hepatitis C virus [16] = test: Antiviral activity against HCV genotype 2a JFH1 infected in human Huh7-J20 cells assessed as inhibition of viral RNA replication at 1.56 to 75 uM after 72 hrs by SEAP reporter assay; assay type: functional, organism-based; details: Hepacivirus hominis, JFH-1; in short: as §5
Hepatitis C virus [17] = test: Antiviral activity against HCV genotype 2a JFH1 infected in human Huh7-J20 cells assessed as inhibition of viral entry at 1.56 to 75 uM pretreated for 1 hr with cells followed by viral infection for 3 hrs and subsequent compound washout measured after 72 hrs by SEAP reporter assay; assay type: functional, organism-based; details: Hepacivirus hominis, JFH-1; in short: as §5
[18] = Effect on actin levels in human Huh7.5 cells at 6.25 to 100 uM under reducing condition after 48 hrs by Western blot method; assay type: ADME, cell-based
In short: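 Huh-7.5 cells infected with HCV (MOI 0.1), washed after 1–6 h, then treated with inhibitor. Lysed in RIPA buffer with protease inhibitors after 48 h (methods; legend gives 72 h p.i.). 20 µg protein run on reducing SDS-PAGE; Western blot probed with anti-E1 mAb (1:2000) and anti-actin (1:1000).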

[19] = test system: Classical swine fever virus; test: Inhibition of CSFV glycosyltransferase in SK6 cells assessed as downregulation of viral E2 levels under non-reducing condition after 48 hrs by Western blot method; assay type: cell-based
Hepatitis C virus [20] = test: Antiviral activity against HCV genotype 2a JFH1 infected in human Huh7-J20 cells assessed as inhibition of viral assembly at 1.56 to 75 uM after 72 hrs by SEAP reporter assay; assay type: functional, organism-based; details: Hepacivirus hominis, JFH-1; in short: as §5

Structure (SMILES) | selectivity ratio [1] | selectivity ratio [2] | pIC50 [3] | CC50 at 72 h [4] [µM] | pIC50 (Hepatitis C virus [5]) | Activity [6] | CC50 at 48 h [6] [µM] | further results
CC(=O)OC[C@H]1O[C@@H](Sc2ccc(NC(=O)CCC(=O)OC[C@H]3O[C@@H](n4ccc(=O)[nH]c4=O)[C@@H]4OC(C)(C)O[C@@H]43)cn2)[C@H](OC(C)=O)[C@@H](OC(C)=O)[C@@H]1OC(C)=O | 1.4 | 2 | 3.99 | 328 | 3.64 | Dose-dependent effect | 207 | 
CC(=O)OC[C@H]1O[C@@H](Sc2ccc(NC(=O)[C@H]3O[C@@H](n4ccc(=O)[nH]c4=O)[C@H](O[Si](C)(C)C(C)(C)C)[C@@H]3O[Si](C)(C)C(C)(C)C)cn2)[C@H](OC(C)=O)[C@@H](OC(C)=O)[C@@H]1OC(C)=O | 19.3 | 28.7 | 5.52 | 135 | 5.15 | Dose-dependent effect | 86 | pIC50 (Hepatitis C virus [7]): 5.40; Activity [8]: Non-Toxic; inhibition (Hepatitis C virus [9]): Active; Activity (Hepatitis C virus [10]): >90%; CC50 at 72 h [11]: 185 µM; inhibition at 75 µM (Hepatitis C virus [12]): 90%; Activity (Hepatitis C virus [13]): Dose-dependent effect; Activity [14]: Non-Toxic; Activity [15]: >90%; Activity (Hepatitis C virus [5]; Hepacivirus hominis): Dose-dependent effect; inhibition (Hepatitis C virus [16]): Active; inhibition (Hepatitis C virus [17]): inactive; Activity [18]: Non-Toxic; inhibition [19]: Dose-dependent effect; inhibition (Hepatitis C virus [20]): Active
CC(=O)OC[C@H]1O[C@@H](Sc2ccc(NC(=O)[C@H]3O[C@@H](n4ccc(=O)[nH]c4=O)[C@@H]4OC(C)(C)O[C@@H]43)cn2)[C@H](OC(C)=O)[C@@H](OC(C)=O)[C@H]1OC(C)=O | 1.2 | > 1.2 | < 3.52 | 312 | 3.57 | Dose-dependent effect | > 353 | 
CC(=O)OC[C@H]1O[C@@H](Sc2ccc(NC(=O)[C@H]3O[C@@H](n4ccc(=O)[nH]c4=O)[C@@H]4OC(C)(C)O[C@@H]43)cn2)[C@H](OC(C)=O)[C@@H](OC(C)=O)[C@@H]1OC(C)=O | 1.1 | > 1.2 | < 3.49 | 271 | 3.61 | Dose-dependent effect | > 380 | 
CC(=O)OC[C@H]1O[C@@H](Sc2ccc(NC(=O)[C@H]3O[C@@H](n4ccc(=O)[nH]c4=O)[C@H](O)[C@@H]3O)cn2)[C@H](OC(C)=O)[C@@H](OC(C)=O)[C@@H]1OC(C)=O | 1.1 | 1.1 | 3.49 | 402 | 3.43 | Dose-dependent effect | 350 | 
O=C(Nc1ccc(S[C@@H]2O[C@H](CO)[C@@H](O)[C@H](O)[C@H]2O)nc1)[C@H]1O[C@@H](n2ccc(=O)[nH]c2=O)[C@H](O)[C@@H]1O | 1.05 | 1 | 3.43 | 420 | 3.40 | Dose-dependent effect | 380 | 
CC(=O)OC[C@H]1O[C@@H](Sc2ccc(NC(=O)CCC(=O)OC[C@H]3O[C@@H](n4ccc(=O)n(C(=O)c5ccccc5)c4=O)[C@H](O[Si](C)(C)C(C)(C)C)[C@@H]3O[Si](C)(C)C(C)(C)C)cn2)[C@H](OC(C)=O)[C@@H](OC(C)=O)[C@@H]1OC(C)=O | 1.6 | 3.5 | 4.89 | 71 | 4.35 | Dose-dependent effect | 45 | 
CC(=O)OC[C@H]1O[C@@H](Sc2ccc(NC(=O)CCC(=O)OC[C@H]3O[C@@H](n4ccc(=O)[nH]c4=O)[C@@H]4OC(C)(C)O[C@@H]43)cn2)[C@H](OC(C)=O)[C@@H](OC(C)=O)[C@H]1OC(C)=O | 1.6 | 4 | 4.31 | 340 | 3.67 | Dose-dependent effect | 194 | 
CC(C)OC(=O)[C@H](C)N[P@](=O)(OC[C@H]1O[C@@H](n2ccc(=O)[nH]c2=O)[C@](C)(F)[C@@H]1O)Oc1ccccc1 [SOFOSBUVIR] | 119 |  |  | 31 | 6.59 |  |  | pIC50 (Hepatitis C virus [7]): 7.55; CC50 at 72 h [11]: 23.5 µM
CC(C)(C)[Si](C)(C)OC[C@H]1O[C@@H](Sc2ccc(NC(=O)[C@H]3O[C@@H](n4ccc(=O)[nH]c4=O)[C@H](O[Si](C)(C)C(C)(C)C)[C@@H]3O[Si](C)(C)C(C)(C)C)cn2)[C@H](OC(=O)c2ccccc2)[C@@H](OC(=O)c2ccccc2)[C@@H]1OC(=O)c1ccccc1 | > 1.1 | 1.9 | 4.01 | > 270 | < 3.63 | Dose-dependent effect | 186 | 
